How the values were obtained:
Assay type in all cases: cell-based
[1] = Cytotoxicity against human Raji cells assessed as cell viability at 1000 molar ratio; details: read-out: Activity
Procedure, shortened: (§1)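 Raji cell viability was recorded in the same TPA-induced EBV-EA assay (TPA 20 ng/ml, 32 pM/ml), with compound at 10, 100, 500 or 1000 mol ratio to TPA. Viability is reported as a percentage.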

[2] = Cytotoxicity against human Raji cells assessed as cell viability at 10 molar ratio; details: read-out: Activity; procedure, shortened: as §1
[3] = Cytotoxicity against human Raji cells assessed as cell viability at 500 molar ratio; details: read-out: Activity; procedure, shortened: as §1
[4] = Cytotoxicity against human Raji cells assessed as cell viability at 100 molar ratio; details: read-out: Activity; procedure, shortened: as §1
Raji [5] = assay: Inhibition of 12-O-tetradecanoylphorbol-13-acetate induced EBV-early antigen activation in human Raji cells assessed as EA activation at 10 molar ratio relative to TPA; design: scale not given: the % may be the effect or the level left; details: human gammaherpesvirus 4
Procedure, shortened: (§2)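 Raji cells stimulated with TPA at 20 ng/ml (32 pM/ml) in the presence of test compound at 10, 100, 500 or 1000 mol ratio to TPA. EBV early antigen activation is reported as a percentage of the TPA-only positive control (100%).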

Raji [6] = assay: Inhibition of 12-O-tetradecanoylphorbol-13-acetate induced EBV-early antigen activation in human Raji cells assessed as EA activation at 100 molar ratio relative to TPA; design: scale not given: the % may be the effect or the level left; details: human gammaherpesvirus 4; procedure, shortened: as §2
Raji [7] = assay: Inhibition of 12-O-tetradecanoylphorbol-13-acetate induced EBV-early antigen activation in human Raji cells assessed as EA activation at 500 molar ratio relative to TPA; design: scale not given: the % may be the effect or the level left; details: human gammaherpesvirus 4; procedure, shortened: as §2
Raji [8] = assay: Inhibition of 12-O-tetradecanoylphorbol-13-acetate induced EBV-early antigen activation in human Raji cells assessed as EA activation at 1000 molar ratio relative to TPA; design: scale not given: the % may be the effect or the level left; details: human gammaherpesvirus 4; procedure, shortened: as §2

**Q.** With `CC(=O)O[C@H]1CC[C@@H](C)[C@]23OC(C)(C)[C@H](C[C@H](OC(=O)c4ccccc4)[C@]12C)[C@H]3OC(=O)c1ccccc1` as the molecule, how does the viability at 1000 molar ratio [1] read?
**A.** 70%

**Q.** What about the viability at 10 molar ratio [2] of the same molecule?
**A.** > 80%

**Q.** And the viability at 500 molar ratio [3]?
**A.** > 80%

**Q.** And the viability at 100 molar ratio [4]?
**A.** > 80%

**Q.** What about the Activity (Raji [5]) of the same molecule?
**A.** 100%

**Q.** And the Activity (Raji [6])?
**A.** 100%

**Q.** What about the Activity (Raji [7]) of the same molecule?
**A.** 84.6%

**Q.** And the Activity (Raji [8])?
**A.** 53.6%

**Q.** For `CC(=O)O[C@@H]1[C@@H]2[C@@H](OC(C)=O)[C@]3(OC2(C)C)[C@H](C)CC[C@H](OC(C)=O)[C@@]3(C)[C@H]1OC(=O)c1ccccc1`, which viability at 1000 molar ratio [1] is on record?
**A.** 70%

**Q.** What about the viability at 10 molar ratio [2] of the same molecule?
**A.** > 80%

**Q.** What about the viability at 500 molar ratio [3] of the same molecule?
**A.** > 80%

**Q.** And the viability at 100 molar ratio [4]?
**A.** > 80%

**Q.** And the Activity (Raji [5])?
**A.** 100%

**Q.** And the Activity (Raji [6])?
**A.** 90.6%

**Q.** And the Activity (Raji [7])?
**A.** 52.8%

**Q.** What about the Activity (Raji [8]) of the same molecule?
**A.** 15.3%

**Q.** What does the source list for `CC(=O)O[C@H]1CC[C@@H](C)[C@]23OC(C)(C)[C@H](C[C@H](OC(=O)c4ccccc4)[C@]12C)[C@H]3OC(C)=O`?
**A.** viability at 1000 molar ratio [1]: 70%; viability at 10 molar ratio [2]: > 80%; viability at 500 molar ratio [3]: > 80%; viability at 100 molar ratio [4]: > 80%; Activity (Raji [5]): 100%; Activity (Raji [6]): 92.1%; Activity (Raji [7]): 47.9%; Activity (Raji [8]): 26.2%

**Q.** Which results are given for `CC(=O)O[C@H]1C[C@@H](C)[C@@]23C[C@@H](C[C@H](OC(=O)/C=C/c4ccccc4)[C@]2(C)[C@H]1OC(C)=O)C(C)(C)O3`?
**A.** viability at 1000 molar ratio [1]: 70%; viability at 10 molar ratio [2]: > 80%; viability at 500 molar ratio [3]: > 80%; viability at 100 molar ratio [4]: > 80%; Activity (Raji [5]): 100%; Activity (Raji [6]): 89.4%; Activity (Raji [7]): 63.1%; Activity (Raji [8]): 25.6%

**Q.** For `CC(=O)O[C@@H]1[C@H]2[C@@H](O)[C@@H](OC(=O)c3ccccc3)[C@]3(C)[C@@H](OC(=O)c4ccccc4)CC[C@@H](C)[C@@]13OC2(C)C`, which viability at 1000 molar ratio [1] is on record?
**A.** 60%

**Q.** What about the viability at 10 molar ratio [2] of the same molecule?
**A.** > 80%

**Q.** And the viability at 500 molar ratio [3]?
**A.** > 80%

**Q.** What about the viability at 100 molar ratio [4] of the same molecule?
**A.** > 80%

**Q.** What about the Activity (Raji [5]) of the same molecule?
**A.** 100%

**Q.** What about the Activity (Raji [6]) of the same molecule?
**A.** 81.1%

**Q.** And the Activity (Raji [7])?
**A.** 39.3%

**Q.** What about the Activity (Raji [8]) of the same molecule?
**A.** 0%

**Q.** Which viability at 1000 molar ratio [1] does the source give for `CC(=O)O[C@H]1C[C@@H](C)[C@@]23C[C@@H](C[C@H](OC(=O)/C=C/c4ccccc4)[C@]2(C)[C@H]1O)C(C)(C)O3` here?
**A.** 70%

**Q.** What about the viability at 10 molar ratio [2] of the same molecule?
**A.** > 80%

**Q.** And the viability at 500 molar ratio [3]?
**A.** > 80%

**Q.** And the viability at 100 molar ratio [4]?
**A.** > 80%

**Q.** And the Activity (Raji [5])?
**A.** 100%

**Q.** What about the Activity (Raji [6]) of the same molecule?
**A.** 86.4%

**Q.** What about the Activity (Raji [7]) of the same molecule?
**A.** 41.6%

**Q.** What about the Activity (Raji [8]) of the same molecule?
**A.** 0%

**Q.** Which viability at 1000 molar ratio [1] does the source give for `CC(=O)O[C@H]1C[C@@H](C)[C@]23OC(C)(C)[C@H](C[C@H](OC(=O)c4ccccc4)[C@]2(C)[C@H]1OC(C)=O)[C@H]3OC(C)=O` here?
**A.** 70%

**Q.** What about the viability at 10 molar ratio [2] of the same molecule?
**A.** > 80%

**Q.** And the viability at 500 molar ratio [3]?
**A.** > 80%

**Q.** And the viability at 100 molar ratio [4]?
**A.** > 80%

**Q.** What about the Activity (Raji [5]) of the same molecule?
**A.** 100%

**Q.** What about the Activity (Raji [6]) of the same molecule?
**A.** 92.9%

**Q.** And the Activity (Raji [7])?
**A.** 65.9%

**Q.** What about the Activity (Raji [8]) of the same molecule?
**A.** 34.2%

— ChEMBL document CHEMBL1148162, “Structures of sesquiterpene polyol esters from Celastrus stephanotiifolius with potential tumor-promotion inhibitor activity” (J Nat Prod, 1993)
